# ABCG2 inh: inhibitors of human ABCG2 transporter, ABCB1 counter-screen | Q9UNQ0 | IgMXP3 cells, JC-1 efflux, flow cytometry | inhibition, % at 6.6 µM | 0.1% of 190,000 active | AID 1325;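 active = inhibition above 80%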;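 note: 0% = DMSO and 100% = nicardipine control wells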
#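 Times: 10 min at 25 °C | Test system: Two drug-resistant human cell lines, ABCG2 and ABCB1 | Quantity: 3 million cells/mL final, two lines in 1:1 ratio | Signal: Flow cytometry, 530 nm JC-1 signal | Dosing: Compound at 6.6 µM | Controls: Nicardipine and DMSO wells | Reagent: JC-1 as fluorescent efflux pump substrate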
# TRPML3 agonist: human mucolipin-3 channel agonism; Q8TDD5; HEK293 TRPML3-YFP, Fluo-8 calcium fluorescence; 100% = the carbachol control signal; activation, % at 3 µM; 0.29% of 220,000 active;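 active = activation above its plate's cutoff, the mean activation of the plate's test wells plus 3 SD, cut at about 12% in these data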;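 note: 0% = DMSO only wells and 100% = carbachol wells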
#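 system = HEK293 cells stably carrying human TRPML3-YFP | doses = one concentration, 3 µM nominal, 0.3% DMSO | timing = dye loading 1 h 37 °C then 30 min ambient, 125 s read | detection = Fluo-8 calcium dye fluorescence, ex 470-495, em 515-575 nm | benchmarks = high control carbachol 87 µM, low control DMSO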
# TRPN1 ag: zebrafish TRPN1 (NompC) channel agonism; HEK293 zebrafish TRPN1-YFP, Fluo-8 calcium fluorescence; 100% = response to 87 µM carbachol; activation, % at 3 µM; 0.18% of 220,000 active; AID 1424;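 active = activation above its plate's cutoff, the mean activation of test wells on that plate plus 3 SD, cut at about 19% in these data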;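 note: 0% = DMSO alone and 100% = 87 µM carbachol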
#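 Material: zebrafish TRPN1-YFP in HEK293 cells. Doses: one dose of 3 µM, 0.3% DMSO. Incubation: dye 1 h 37 °C plus 30 min RT. Measured by: intracellular calcium fluorescence with Fluo-8.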
# ABCB1 block: human ABCB1 inhibition, ABCG2 as counter-screen. P08183. CCRF-Adr cells, JC-1 efflux, flow cytometry. inhibition, % at 6.6 µM. 0.067% of 190,000 active; in the data active = inhibition above about 40%;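 note: 0% = vehicle and 100% = reference inhibitor; higher value means more JC-1 retained so stronger ABCB1 efflux block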
# ROMK mod: human ROMK K+ channel modulation, primary screen; P48048; B-score at 10 µM; 2% of 130,000 active; Tet-inducible ROMK, thallium flux fluorescence; actives lie on both sides; AID 1918;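 active = signal ratio slope over the read window, or its plate-corrected B-score, at least 3 SD from the plate mean, either direction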;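 note: B-score of the F/F0 ratio slope over 7 to 12 s after thallium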
# Target sequence (P48048 whole entry, looked up): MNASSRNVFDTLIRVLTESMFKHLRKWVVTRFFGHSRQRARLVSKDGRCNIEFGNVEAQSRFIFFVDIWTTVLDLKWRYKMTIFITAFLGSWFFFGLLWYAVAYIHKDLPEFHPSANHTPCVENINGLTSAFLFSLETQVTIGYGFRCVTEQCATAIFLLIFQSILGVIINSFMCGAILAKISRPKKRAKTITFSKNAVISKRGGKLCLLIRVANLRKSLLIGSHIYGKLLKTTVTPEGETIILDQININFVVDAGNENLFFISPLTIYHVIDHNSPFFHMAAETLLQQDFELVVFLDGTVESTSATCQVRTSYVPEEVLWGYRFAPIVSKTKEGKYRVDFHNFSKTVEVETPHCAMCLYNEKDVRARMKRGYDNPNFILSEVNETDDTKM
# Calb biofilm kill: mixture kills Candida albicans biofilm cells | 0.02% of 120,000 active | C. albicans biofilm persisters + clotrimazole, fluorescence viability; primary screen in compound mixtures of four per well | inhibition, % at 7.6 µM | AID 1242;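 active = inhibition above 30.3% in the primary screen of four-compound pools, then above 30% when the compound was retested; inconclusive = passed the primary limit but could not be retested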;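 note: compounds exposed to preformed 24 h biofilms for 48 h; 0% = untreated biofilm control and 100% = clotrimazole plus chlorhexidine kill blank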
#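 Incubation: 24 h biofilm formation, then 48 h compound exposure, 37 °C | Material: C. albicans biofilms | Buffer or medium: RPMI/MOPS medium, pH 7.0 | Measured by: 2-h Alamar Blue fluorescence, 535/590 nm excitation/emission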
# ROMK hit retest: confirmation of human ROMK potassium channel modulators; 54% of 3,000 active; ROMK thallium flux, fluorescence ratio; hits give low values; normalized thallium flux (F/F0 slope) at 10 µM; shares compounds with ROMK mod;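 active = Flux at 10 µM at least 3 SD below or above vehicle control mean in one or both replicates; inconclusive = no clear call, values can overlap the other calls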
# * marks the source's active call; other numbers are inactive results; ? = inconclusive; nt = not tested or not shown. Many of the other results were omitted from the sample, so hits are more common in it than they were.
SMILES,ABCG2 inh,TRPML3 agonist,TRPN1 ag,ABCB1 block,ROMK mod,Calb biofilm kill,ROMK hit retest
COc1ccc(C2(O)CCN(C(=O)Cc3cccnc3)CC2)cc1,1,1,1,-1,-1,nt,nt
O=C1CC(=O)C(n2cncn2)C(c2ccc(Cl)cc2)C1 (centres undefined),2,0,-1,0,nt,nt,0.081
O=C(Cc1ccc(Cl)cc1)Nc1ccccc1Sc1ccccc1,11,0,-1,1,0.29,12,nt
COc1cc(C)ccc1S(=O)(=O)N1CCN(C23CC4CC(CC(C4)C2)C3)CC1,4,0,-1,1,-2.9*,nt,0.062*
CCCNC(=O)c1nnsc1S(=O)c1ccc(Cl)cc1 (centres undefined),-1,6,2,0,-6.4*,13,0.055*
CCOC(=O)C(C)CC(C)C(=O)N1CCOCCN(C(=O)C(C)CC(C)C(=O)OCC)CCOCC1 (centres undefined),9,0,0,1,nt,nt,0.091
COC(=O)C(Cc1ccccc1)NS(=O)(=O)c1ccc(F)cc1Br (centres undefined),nt,nt,nt,nt,nt,16,nt
COc1ccc(/C=N/NC(=O)c2cc(C(C)(C)C)[nH]n2)cc1COc1ccc(F)cc1F,-3,-1,-1,-3,-11*,7,0.083
C=CCN(CC=C)S(=O)(=O)c1ccc(NC(=S)NC(=O)/C=C/c2cccc3ccccc23)cc1,0,1,2,0,0.059,nt,nt
Cc1nc2cc(NCc3nc4ccccc4n3Cc3ccccc3)ccc2n1C,1,1,1,1,-5.2*,nt,0.061*
COc1cccc(-c2cc(C(=O)Nc3cccnc3)no2)c1,26,1,0,0,5.9*,nt,0.089
Oc1ccccc1-c1nc(NCCN2CCOCC2)c2ccccc2n1,11,0,5,1,-3.7*,nt,0.073
C/C(CC(=O)NCc1ccco1)=N\NC(=O)COc1ccc(Cl)cc1Cl,0,0,-1,0,3.6*,6,0.092
COCCCNc1ccc([N+](=O)[O-])cc1C(=O)Nc1cccc(C)n1,1,-1,-3,1,-4.1*,-1,0.045*
COc1cnc(-c2ccccn2)nc1Sc1ccccc1,0,0,-1,-1,-3,31,?
COc1ccc(/C(C)=C2\SC(=S)N(CCC(=O)O)C2=O)cc1,1,1,1,-1,3.1*,nt,0.076
COc1ccc(/C=N/NC(=O)c2csc(-n3nc(C)cc3C(F)(F)F)n2)cc1,10,-1,-2,0,nt,nt,0.09
COc1ccccc1N1CCN(S(=O)(=O)CC23CCC(CC2=O)C3(C)C)CC1 (centres undefined),3,3,2,1,nt,nt,nt
Cc1csc2c(N3CCN(C(=S)Nc4ccc(F)cc4F)CC3)ncnc12,nt,5,12,nt,-3.3*,13,0.061*
O=c1oc2c(-c3ccc([N+](=O)[O-])cc3)cc(O)cc2s1,nt,0,0,nt,nt,17,nt
O=C1NN(c2ccccc2)C(=O)/C1=C\c1coc2ccc(O)cc2c1=O,nt,1,2,nt,nt,17,nt
CCN1CCN(C(=S)NCCc2ccccc2)CC1,0,0,-1,0,nt,nt,nt
CC(=O)[C@H]1CC[C@H]2[C@@H]3CCC4=CC(=O)CC[C@]4(C)[C@H]3CC[C@]12C,0,1,-1,0,nt,12,0.065*
CCOC(=O)N1CCN(C(=O)COc2cccc3c2CCN(Cc2ccccc2F)C3=O)CC1,9,1,0,9,-0.28,11,nt
O=c1oc(-c2ccccc2NS(=O)(=O)c2ccc3ccccc3c2)nc2ccccc12,-16,-1,-1,-1,0.22,3,nt
SMILES,ABCG2 inh,TRPML3 agonist,TRPN1 ag,ABCB1 block,ROMK mod,Calb biofilm kill,ROMK hit retest
O=C(/C=C\Nc1ccc2c(c1)OCO2)c1ccc2c(c1)OCO2,2,1,1,0,nt,18,0.059*
Cc1c(N(C(=O)c2ccccn2)C2(C(=O)NC3CCCCC3)CCCCC2)c(=O)n(-c2ccccc2)n1C,-3,0,0,-1,1.2,15,nt
CCCCNC(=O)C(C#N)c1nc2ccccc2nc1N1CCN(Cc2ccc3c(c2)OCO3)CC1 (centres undefined),nt,nt,nt,nt,-0.021,nt,nt
CCOc1ccc(Nc2nc(Cl)nc(NCCO)n2)cc1,15,1,-1,0,0.6,11,nt
Cc1c(O)ccc2c(O)c(NC(=O)c3ccc4c(c3)CCC(C)(C)O4)c(=O)oc12,nt,1,0,nt,nt,10,nt
CCOC(=O)CS(=O)(=O)c1nc(-c2ccc(F)cc2)cc(C(F)(F)F)n1,6,2,2,1,nt,nt,nt
COc1ccc(OC)c(N(CC(=O)N2CCC(C)CC2)S(=O)(=O)c2ccccc2)c1,0,8,0,0,nt,nt,nt
O=C1/C(=C\c2ccc(O)c(O)c2)C(c2ccccc2)=NN1c1ccccc1,0,1,3,0,-3.9*,7,?
CN(C(=O)COC(=O)c1ccc(Cl)nc1)C1CCS(=O)(=O)C1 (centres undefined),1,1,0,0,0.95,16,nt
CC(C)n1cc(C(=O)c2ccccc2O)cc(C#N)c1=O,2,2,0,1,1,13,nt
COc1ccccc1N1CCN(C(=O)CN(C)S(=O)(=O)c2ccc3c(c2)c(=O)n(C)c(=O)n3C)CC1,2,1,1,0,nt,7,nt
COc1ccc(S(=O)(=O)N2CCOCC2)cc1Br,3,1,0,1,-2,11,nt
C=CCOc1cccc(C2c3c(oc4ccc(F)cc4c3=O)C(=O)N2CCCN2CCOCC2)c1 (centres undefined),nt,nt,nt,nt,nt,3,nt
NC1=NC[C@H](CC2CCCCC2)N1CCc1cc(C(F)(F)F)cc(C(F)(F)F)c1,nt,nt,nt,nt,nt,14,0.05*
CCOc1ccccc1C1C(C(=O)OC)=C(N)OC2=C1C(=O)CCC2 (centres undefined),1,0,0,1,nt,nt,0.079
CCOc1cc(/C=C2/NC(=O)N(CC(=O)OC)C2=O)ccc1OC,4,1,2,0,nt,54,nt
CCc1sc(NS(C)(=O)=O)nc1-c1ccccc1,2,1,1,0,2.8*,nt,0.083
Cc1ccc(-c2c[n+](CC(=O)Nc3nc(-c4ccccc4)cs3)c3n2CCC3)cc1,nt,0,-1,nt,-4.6*,10,0.06*
Cc1ccc(NC(=O)/C(C#N)=C(\N)C(Cl)(Cl)Cl)nc1,-10,1,1,-5,-5.5*,17,0.035*
COC(=O)c1ccc(Oc2cc(C)nc(-n3nc(C)cc3C)n2)cc1,13,0,-1,1,4.9*,nt,0.093
COc1ccccc1Nc1ncnc2nc[nH]c12,2,0,0,0,4*,nt,0.084

# Screening results from PubChem.
